Laboratory results as given in ChEMBL document CHEMBL1123026, “Preparation and antiarthritic and analgesic activity of 4,5-diaryl-2-(substituted thio)-1H-imidazoles and their sulfoxides and sulfones” (1985).

What was measured:
Assay type in all cases: functional
Rattus norvegicus [1] = assay: Effective dose determined against rat adjuvant arthritis after peroral administration; conditions: po
In short: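 Male Lewis rats (130-150 g) given 0.1 mL Mycobacterium butyricum adjuvant (5 mg/mL in mineral oil) s.c. into the right hind paw; arthritis developed for 2 weeks. Groups of 10 matched for severity were dosed orally by gavage in PVA-acacia vehicle (10 mL/kg) for 7 days. Uninjected left paw volume was measured the day after the last dose. Percent decrease was calculated vs arthritic and nonarthritic controls. ED50 was read from a visually fitted semilog dose-response line.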

Mus musculus = assay: Effective dose determined by mouse phenyl-p-benzoquinone writhing (PQW) assay after peroral administration; conditions: po
In short: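 Fasted (17-21 h) female white mice, 5-20 per double-blind test, dosed orally with compound suspended in 1% methylcellulose. 0.20 mL aqueous 0.01% phenyl-p-benzoquinone given i.p. 6 min before a 10-min observation for stretching/writhing. ED50 (dose protecting 50% of mice) calculated by the moving-average method.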

Rattus norvegicus [2] = assay: Decrease in paw volume was evaluated at dose 25 mg/kg
In short: (§1)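 Male Lewis rats (130-150 g) got 0.1 mL adjuvant (heat-killed Mycobacterium butyricum, 5 mg/mL in mineral oil) subplantar in the right hind paw and were left 2 weeks. Groups of 10 matched for severity were dosed orally by gavage (PVA-acacia vehicle, 10 mL/kg) for 7 days. Uninjected left hind paw volume was read the next day. % decrease = (arthritic control − treated)/(arthritic − nonarthritic control) × 100; Student's t-test.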

Rattus norvegicus [3] = assay: Decrease in paw volume by the effect of compound at a dose of 100 mg/kg; in short: as §1
Rattus norvegicus [4] = assay: Decrease in paw volume by the effect of compound at a dose of 50 mg/kg; in short: as §1

Row | Compound | ED50 (Rattus norvegicus [1]) [mg/kg] | ED50 (Mus musculus) [mg/kg] | other results
1 | COc1ccc(-c2nc(SC[S+](C)[O-])[nH]c2-c2ccc(OC)cc2)cc1 (stereo not given) | 52 | – | –
2 | FC(F)C(F)(F)Sc1nc(-c2cccc(Cl)c2)c(-c2ccccc2)[nH]1 | – | > 130 | –
3 | COc1ccc(-c2[nH]c(SC)nc2-c2ccccc2)cc1 | – | > 130 | Decrease (Rattus norvegicus [2]): 35%
4 | CCCS(=O)(=O)c1nc(-c2ccccc2)c(-c2ccccc2)[nH]1 | – | > 130 | Decrease (Rattus norvegicus [3]): 26%
5 | C[S+]([O-])c1nc(-c2cccc(F)c2)c(-c2ccccc2)[nH]1 (stereo not given) | – | > 130 | Decrease (Rattus norvegicus [3]): 67%
6 | CS(=O)(=O)c1nc(-c2ccc(Cl)cc2)c(-c2ccccc2)[nH]1 | – | > 130 | –
7 | COc1ccc(-c2nc(SCC(C)=O)[nH]c2-c2ccc(OC)cc2)cc1 | 10 | – | –
8 | CCSc1nc(-c2ccccc2)c(-c2ccccc2)[nH]1 | 100 | > 130 | –
9 | FC(F)(F)Sc1nc(-c2ccc(Cl)c(Cl)c2)c(-c2ccccc2)[nH]1 | – | > 130 | –
10 | FC(F)C(F)(F)Sc1nc(-c2cccc(Cl)c2)c(-c2cccc(Cl)c2)[nH]1 | 1.2 | > 130 | –
11 | C[S+]([O-])c1nc(-c2ccc(Cl)c(Cl)c2)c(-c2ccccc2)[nH]1 (stereo not given) | – | > 130 | Decrease (Rattus norvegicus [4]): 46%
12 | FC(F)C(F)(F)Sc1nc(-c2ccc(Cl)c(Cl)c2)c(-c2ccccc2)[nH]1 | – | > 130 | –
13 | COc1ccc(-c2[nH]c(S(=O)(=O)C(F)(F)C(F)F)nc2-c2ccccc2Cl)cc1 | 6 | – | –
14 | COc1ccc(-c2[nH]c(SC(F)(F)C(F)F)nc2-c2ccc(F)cc2)cc1 | – | > 130 | –
15 | Cl.Nc1ccc(-c2[nH]c(S(=O)(=O)C(F)(F)C(F)F)nc2-c2ccc(F)cc2)cc1 | > 3 | – | –
16 | [O-][S+](CCC(F)(F)F)c1nc(-c2ccccc2)c(-c2ccccc2)[nH]1 (stereo not given) | > 75 | > 130 | –
17 | [O-][S+](CC(F)(F)C(F)(F)F)c1nc(-c2ccccc2)c(-c2ccccc2)[nH]1 (stereo not given) | > 75 | > 130 | –
18 | CSc1nc(-c2cccc(F)c2)c(-c2ccccc2)[nH]1 | 75 | > 130 | –
19 | Fc1ccc(-c2[nH]c(SC(F)(F)C(F)F)nc2-c2ccc(Cl)cc2)cc1 | – | > 130 | –
20 | FC(F)(F)C(F)(F)CSc1nc(-c2ccccc2)c(-c2ccccc2)[nH]1 | – | > 135 | –
21 | Fc1ccc(-c2nc(SC(F)(F)C(F)F)[nH]c2-c2ccc(F)cc2)cc1 | 0.05 | > 81 | –
22 | [O-][S+](CCC(F)(F)C(F)(F)F)c1nc(-c2ccccc2)c(-c2ccccc2)[nH]1 (stereo not given) | > 75 | > 130 | –
23 | COc1ccc(-c2nc(SC)[nH]c2-c2ccc(OC)cc2)cc1 | 4.5 | > 135 | –

Row | Compound | ED50 (Rattus norvegicus [1]) [mg/kg] | ED50 (Mus musculus) [mg/kg] | other results
24 | O=S(=O)(c1nc(-c2ccccc2)c(-c2ccccc2)[nH]1)C(F)(F)C(F)F | 0.095 | – | –
25 | O=S(=O)(CC(F)(F)C(F)(F)F)c1nc(-c2ccccc2)c(-c2ccccc2)[nH]1 | > 100 | > 130 | –
26 | CSCSc1nc(-c2ccccc2)c(-c2ccccc2)[nH]1 | > 50 | > 130 | –
27 | CSc1nc(-c2ccc(Cl)cc2)c(-c2ccc(Cl)cc2)[nH]1 | 4 | > 135 | –
28 | FC(Br)C(F)(F)Sc1nc(-c2ccccc2)c(-c2ccccc2)[nH]1 (stereo not given) | 11 | > 130 | –
29 | COc1ccc(-c2[nH]c(SC(F)(F)C(F)F)nc2-c2ccccc2)cc1 | 30 | > 130 | –
30 | Cc1ccc(-c2[nH]c(S(C)(=O)=O)nc2-c2ccccc2)cc1 | – | > 130 | Decrease (Rattus norvegicus [3]): 45%
31 | Fc1cccc(-c2nc(SC(F)(F)C(F)F)[nH]c2-c2ccccc2)c1 | 2.5 | > 130 | –
32 | O=S(=O)(CCC(F)(F)C(F)(F)F)c1nc(-c2ccccc2)c(-c2ccccc2)[nH]1 | > 75 | > 130 | –
33 | CCCC[S+]([O-])c1nc(-c2ccccc2)c(-c2ccccc2)[nH]1 (stereo not given) | > 100 | > 130 | –
34 | FC(F)C(F)(F)Sc1nc(-c2ccc(Cl)cc2)c(-c2ccc(Cl)cc2)[nH]1 | 0.33 | > 135 | –
35 | COc1ccc(-c2nc([S+](C)[O-])[nH]c2-c2ccc(OC)cc2)cc1 (stereo not given) | 6.5 | > 135 | –
36 | CS(=O)(=O)c1nc(-c2ccc(F)cc2)c(-c2ccc(C(F)(F)F)cc2)[nH]1 | – | > 130 | –
37 | Fc1ccc(-c2nc(SC(F)(F)C(F)F)[nH]c2-c2ccc(C(F)(F)F)cc2)cc1 | – | > 130 | –
38 | CSc1nc(-c2ccc(F)cc2)c(-c2ccc(F)cc2)[nH]1 | 4 | > 130 | –
39 | CSc1nc(-c2ccc(F)cc2)c(-c2ccc(C(F)(F)F)cc2)[nH]1 | – | > 130 | –
40 | CS(=O)(=O)c1nc(-c2ccc(Cl)cc2)c(-c2ccc(Cl)cc2)[nH]1 | – | 3.7 | –
41 | COc1ccc(-c2nc([S+]([O-])CC(F)(F)F)[nH]c2-c2ccc(OC)cc2)cc1 (stereo not given) | 11 | – | –
42 | C=CCS(=O)(=O)c1nc(-c2ccc(OC)cc2)c(-c2ccc(OC)cc2)[nH]1 | 10 | > 130 | –
43 | CS(=O)(=O)c1nc(-c2ccc(Cl)cc2)c(-c2ccc(C(F)(F)F)cc2)[nH]1 | – | > 135 | –
44 | CS(=O)(=O)c1nc(-c2ccc(C(F)(F)F)cc2)c(-c2ccccc2)[nH]1 | – | > 130 | Decrease (Rattus norvegicus [4]): 32%
45 | Fc1ccc(-c2nc(SC(F)(F)C(F)F)[nH]c2-c2ccccc2)cc1 | 0.18 | > 130 | –
46 | FC(F)C(F)(F)Sc1nc(-c2ccc(C(F)(F)F)cc2)c(-c2ccccc2)[nH]1 | – | > 130 | –

Row | Compound | ED50 (Rattus norvegicus [1]) [mg/kg] | ED50 (Mus musculus) [mg/kg] | other results
47 | CCOc1ccc(-c2[nH]c(S(C)(=O)=O)nc2-c2ccccc2)cc1 | – | > 130 | Decrease (Rattus norvegicus [4]): 41%
48 | FC(F)(F)CSc1nc(-c2ccc(Cl)cc2)c(-c2ccc(Cl)cc2)[nH]1 | 4 | > 130 | –
49 | FC(F)C(F)(F)Sc1nc(-c2ccc(Cl)cc2)c(-c2ccccc2)[nH]1 | – | > 130 | –
50 | CCCCSc1nc(-c2ccccc2)c(-c2ccccc2)[nH]1 | > 75 | > 130 | –
51 | COc1ccc(-c2nc(S(=O)(=O)C(C)C)[nH]c2-c2ccc(OC)cc2)cc1 | – | > 130 | –
52 | CS(=O)(=O)c1nc(-c2ccc(Cl)cc2)c(-c2ccc(F)cc2)[nH]1 | – | > 130 | –
53 | CSc1ccc(-c2[nH]c(SC(F)(F)C(F)F)nc2-c2ccc(F)cc2)cc1 | 1.6 | > 108 | –
54 | Cc1ccc(-c2nc(SC(F)(F)C(F)F)[nH]c2-c2ccc(C)cc2)cc1 | 27 | > 130 | –
55 | FC(F)Sc1nc(-c2ccccc2)c(-c2ccccc2)[nH]1 | 27 | > 130 | –
56 | C[S+]([O-])c1nc(-c2ccc(F)cc2)c(-c2ccc(F)cc2)[nH]1 (stereo not given) | – | > 130 | –
57 | CS(=O)(=O)c1nc(-c2ccc(Cl)c(Cl)c2)c(-c2ccccc2)[nH]1 | – | > 130 | Decrease (Rattus norvegicus [4]): 59%
58 | CCCCS(=O)(=O)c1nc(-c2ccccc2)c(-c2ccccc2)[nH]1 | > 100 | > 130 | –
59 | CCS(=O)(=O)c1nc(-c2ccccc2)c(-c2ccccc2)[nH]1 | – | > 135 | Decrease (Rattus norvegicus [3]): 32%
60 | CSc1nc(-c2ccc(Cl)cc2)c(-c2ccc(F)cc2)[nH]1 | – | > 130 | –
61 | Fc1ccc(-c2nc(SC(F)F)[nH]c2-c2ccc(F)cc2)cc1 | – | > 130 | –
62 | CSc1nc(-c2ccc(Cl)cc2)c(-c2ccc(C(F)(F)F)cc2)[nH]1 | – | > 130 | –
63 | CSc1nc(-c2ccc(Cl)c(Cl)c2)c(-c2ccccc2)[nH]1 | – | > 130 | Decrease (Rattus norvegicus [2]): 62%
64 | COc1ccc(-c2nc(SCC(F)(F)F)[nH]c2-c2ccc(OC)cc2)cc1 | 35 | > 135 | –
65 | CSc1nc(-c2ccc(C)cc2)c(-c2ccc(C)cc2)[nH]1 | – | > 130 | Decrease (Rattus norvegicus [2]): 26%
66 | CS(=O)(=O)c1nc(-c2ccc(F)cc2)c(-c2ccc(F)cc2)[nH]1 | – | > 130 | –
67 | FCC(F)(F)Sc1nc(-c2ccccc2)c(-c2ccccc2)[nH]1 | 2 | > 135 | –
68 | COc1ccc(-c2nc(S(=O)(=O)C(F)(F)C(F)F)[nH]c2-c2ccc(OC)cc2)cc1 | 1.4 | – | –
69 | O=S(=O)(CCC(F)(F)F)c1nc(-c2ccccc2)c(-c2ccccc2)[nH]1 | > 75 | > 135 | –
